Paper PMC4135234 (Combinatorial chemistry & high throughput screening, 2014)

Key:
MSI = test: FP MSI RNA binding assay, statement does not separate MSI1 and MSI2; set-up: species or system human; conditions: 10 μM
MSI1 [1] = target: T1, MSI1 (Homo sapiens, UniProt O43347); test: Orthogonal SYBR-based EMSA, inhibition of RNA binding to MSI1; conditions: 1 mM (LC), MSI Oligo #2 200 pmols, 1000 ng protein
MSI2 [2] = target: T2, MSI2 (Homo sapiens, UniProt Q96DH6); test: Orthogonal SYBR-based EMSA, inhibition of RNA binding to MSI2; conditions: 1 mM (LC), MSI Oligo #2 200 pmols, 1000 ng protein
T2 sequence (Q96DH6 whole entry): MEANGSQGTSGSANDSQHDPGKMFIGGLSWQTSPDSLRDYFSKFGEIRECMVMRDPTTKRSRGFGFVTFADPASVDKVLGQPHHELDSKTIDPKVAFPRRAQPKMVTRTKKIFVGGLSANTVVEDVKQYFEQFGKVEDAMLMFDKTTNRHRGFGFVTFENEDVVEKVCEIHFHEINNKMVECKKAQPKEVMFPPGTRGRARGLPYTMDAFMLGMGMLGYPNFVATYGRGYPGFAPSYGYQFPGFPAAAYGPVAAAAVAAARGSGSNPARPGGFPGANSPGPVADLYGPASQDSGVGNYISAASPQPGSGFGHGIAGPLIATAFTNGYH

LIN28A [3] = target: T3, LIN28A (Homo sapiens, UniProt Q9H9Z2); test: Orthogonal SYBR-based EMSA, inhibition of RNA binding to LIN28A; conditions: 1 mM (LC), MSI Oligo #2 200 pmols, 1000 ng protein
T3 sequence (Q9H9Z2 1-209): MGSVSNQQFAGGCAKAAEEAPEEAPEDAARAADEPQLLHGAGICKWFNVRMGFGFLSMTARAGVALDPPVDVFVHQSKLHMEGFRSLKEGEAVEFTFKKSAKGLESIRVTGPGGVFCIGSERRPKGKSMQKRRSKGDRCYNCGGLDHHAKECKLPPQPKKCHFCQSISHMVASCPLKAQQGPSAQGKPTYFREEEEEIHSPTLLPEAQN
How it was run: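 GST-LIN28A (1000 ng, E. coli-expressed) pre-incubated 30 min at room temperature in EMSA buffer with 1% DMSO, 10 μM test compound or 1 mM oleic acid. Then 200 pmols 15-nt ssRNA MSI Oligo #2 added for 30 min more (20 μL). Native 10% polyacrylamide TBE gel in chilled 0.5X TBE at 4°C, 100V, 2–2.5 h. 2X SYBR Safe stain, imaged. At least two repeats.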

MSI2 [4] = target: T2, MSI2; test: FP probe displacement, 1536-well, MSI2; type: binding
How it was run: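 Displacement of 10 nM Cy3-C9-r(GUAGUAGU) probe from 1 μM GST-MSI2 was run as a dose response in 1536-well format, with FP read using Cy3 filters. IC50 for displacement came from two independent experiments, each performed in triplicate.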

LIN28A [5] = target: T3, LIN28A; test: SYBR-based RNA EMSA, ssRNA oligo binding to GST-LIN28A; conditions: 200 pmols ssRNA oligo, 500 to 2500 ng GST-protein; symbols not defined
MSI2 [6] = target: T2, MSI2; test: SYBR-based RNA EMSA, ssRNA oligo binding to GST-MSI2; conditions: 200 pmols ssRNA oligo, 500 to 2500 ng GST-protein; symbols not defined
MSI1 [7] = target: T1, MSI1; test: SYBR-based RNA EMSA, ssRNA oligo binding to GST-MSI1; conditions: 200 pmols ssRNA oligo, 500 to 2500 ng GST-protein; symbols not defined

T1 sequence (O43347 whole entry): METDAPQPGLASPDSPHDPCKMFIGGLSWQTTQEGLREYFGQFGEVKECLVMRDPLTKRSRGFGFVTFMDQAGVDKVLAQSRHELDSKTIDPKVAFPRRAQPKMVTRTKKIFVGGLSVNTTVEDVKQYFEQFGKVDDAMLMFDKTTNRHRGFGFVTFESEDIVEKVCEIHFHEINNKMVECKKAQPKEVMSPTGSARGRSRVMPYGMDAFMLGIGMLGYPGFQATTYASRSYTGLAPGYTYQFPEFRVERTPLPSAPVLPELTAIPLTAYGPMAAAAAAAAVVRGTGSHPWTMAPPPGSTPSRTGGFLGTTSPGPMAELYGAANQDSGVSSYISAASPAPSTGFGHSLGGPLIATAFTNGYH

## CC[C@@]1(O)C[C@H](O[C@H]2C[C@H](N(C)C)[C@H](O)[C@H](C)O2)c2c(cc3c(c2O)C(=O)c2c(O)cccc2C3=O)[C@H]1C(=O)OC [aklavine]
MSI
  MSI inhibition activity in FP pilot screen, in words: inhibiting MSI binding activity

## COc1cccc2c1C(=O)c1c(O)c3c(c(O)c1C2=O)C[C@@](O)(C(C)=O)C[C@@H]3O[C@H]1C[C@H](N)[C@H](O)[C@H](C)O1 [daunorubicin, reference compound]
MSI
  MSI inhibition activity in FP pilot screen, in words: inhibiting MSI binding activity

## COc1cccc2c1C(=O)c1c(O)c3c(c(O)c1C2=O)C[C@@](O)(C(=O)CO)C[C@@H]3O[C@H]1C[C@H](N)[C@H](O)[C@H](C)O1 [doxorubicin, reference compound]
MSI
  MSI inhibition activity in FP pilot screen, in words: inhibiting MSI binding activity

## CC(=O)[C@]1(O)Cc2c(O)c3c(c(O)c2[C@@H](O[C@H]2C[C@H](N)[C@H](O)[C@H](C)O2)C1)C(=O)c1ccccc1C3=O [idarubicin, reference compound]
MSI
  MSI inhibition activity in FP pilot screen, in words: inhibiting MSI binding activity

## CCCCCCCC/C=C\CCCCCCCC(=O)O [oleic acid, reference compound]
MSI1 [1]
  % inhibition of RNA binding to MSI1 (EMSA): > 80%
MSI2 [2]
  % inhibition of RNA binding to MSI2 (EMSA): > 80%
LIN28A [3]
  % inhibition of RNA binding to LIN28A (EMSA): > 80%
MSI2 [4]
  IC50: 29 ± 1.7 µM

## CC[C@@]1(O)C[C@H](O)c2c(cc3c(c2O)C(=O)c2c(O)ccc(O)c2C3=O)[C@H]1C(=O)OC [rutilantinone]
MSI
  MSI inhibition activity in FP pilot screen, in words: inhibiting MSI binding activity

## MSI Oligo #4: ssRNA oligo GUAGUAGUAGUAGUA, 15 nt, 4 MSI binding motifs (RNA, backbone not given here)
LIN28A [5]
  Binding affinity(EMSA) LIN28A: highest affinity
MSI2 [6]
  Binding affinity(EMSA) MSI2: highest affinity
MSI1 [7]
  Binding affinity(EMSA) MSI1: highest affinity

## ssRNA Oligo #8: non-specific ssRNA oligo AGGGAUCGAAAAUUG, 15 nt, no binding motif (RNA, backbone not given here)
LIN28A [5]
  Binding affinity(EMSA) LIN28A: high affinity
